Measurements: ChEMBL document CHEMBL5352501, “Catalytic Degraders Effectively Address Kinase Site Mutations in EML4-ALK Oncogenic Fusions” (J Med Chem, 2023)
Values after ≈ are worked out from the molar mass of the structure shown. Values belong to the compound of their own block, whether it stands above or below them. Active and inactive are the calls of the source. No cut-off for these calls is given here.

Tests used:
[1] = system: Mus musculus; type: functional, organism-based; settings: BALB/c, BaF3, dose 10.0 mg/kg, route po, time 14.0 day
[2] = Solubility of the compound in FeSSIF at pH 5.0 incubated for 24 hrs under shaking condition by UPLC-UV/HPLC-UV analysis; type: physicochemical
[3] = Microsomal stability in human liver microsomes assessed as intrinsic clearance at 1 uM and measured upto 60 mins in presence of NADPH by LC-MS/MSC analysis; type: ADME, Microsome; settings: read-out: CLH
[4] = system: HepG2; assay: Cytotoxicity against human HepG2 cells assessed as reduction in cell viability incubated for 48 hrs by Hoechst 33342 staining based imaging analysis; type: toxicity; settings: hepg2, 48 h
[5] = system: BaF3; assay: Antiproliferative activity against mouse Ba/F3 cells stably expressing HiBiT-tagged EML4-ALK variant 3 C1156Y mutant assessed as cell growth inhibition incubated for 72 hrs by CellTiter-Glo assay; type: functional
Procedure, shortened: (§1)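 Ba/F3 cells stably expressing HiBiT-tagged EML4-ALK v3 (wild type or the named kinase-site mutant) were treated with compound for 72 h. Growth inhibition was reported as log GI50.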

[6] = Oral bioavailability in C57BL/J6 mouse at 10 mg/kg and measured upto 24 hrs by LC-MS/MS analysis; type: ADME, organism-based; settings: in vivo
Procedure, shortened: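 Mouse PK was run with both oral and intravenous dosing, with 10 mg/kg as the study dose. Oral bioavailability was derived from comparing the two routes.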

[7] = system: BaF3; type: functional; settings: Mus musculus, route po
[8] = system: HepG2; assay: Induction of phospholipidosis in human HepG2 cells assessed as […] incubated for 48 hrs by Hoechst 33342 staining based imaging analysis; type: toxicity, cell-based; settings: hepg2, 48 h
[9] = system: BaF3; type: functional; settings: Mus musculus, time 72 hrs
[10] = system: Mus musculus; type: functional, organism-based; settings: BALB/c, BaF3, dose 10.0 mg/kg, route po, time 14.0 day; remark: listed apart in the source
[11] = system: Erythrocyte; assay: Hemolytic activity in mouse RBC assessed as hemolysis incubated for 45 mins by absorbance based microplate reader analysis; type: toxicity, cell-based; settings: 0.75 h
[12] = Plasma protein binding in human; type: ADME, cell-free
[13] = Plasma protein binding in mouse; type: ADME, cell-free
[14] = system: BaF3; type: functional; settings: Mus musculus, time 72 hrs; remark: listed apart in the source
[15] = system: BaF3; assay: Antiproliferative activity against mouse Ba/F3 cells stably expressing HiBiT-tagged wild type EML4-ALK variant 3 assessed as cell growth inhibition incubated for 72 hrs by CellTiter-Glo assay; type: functional; procedure, shortened: as §1
[16] = system: BaF3; assay: Antiproliferative activity against mouse Ba/F3 cells stably expressing HiBiT-tagged EML4-ALK variant 3 G1202R mutant assessed as cell growth inhibition incubated for 72 hrs by CellTiter-Glo assay; type: functional; procedure, shortened: as §1
[17] = system: Erythrocyte; assay: Hemolytic activity in human RBC assessed as hemolysis incubated for 45 mins by absorbance based microplate reader analysis; type: toxicity, cell-based; settings: 0.75 h
[18] = biological target: ALK tyrosine kinase receptor (Homo sapiens, UniProt Q9UM73); assay: Inhibition of N-terminal flag-tagged NanoLuc fused ALK kinase domain (1072 to 1410 residues) (unknown origin) expressed in mouse BaF3 cells assessed as reduction in BRET signal incubated for 2 hrs in presence of CPD-1571 tracer by NanoBRET assay; type: cell-based
[19] = biological target: Protein cereblon/ALK tyrosine kinase receptor/Echinoderm microtubule-associated protein-like 4 (Homo sapiens, UniProt Q9UM73+Q9HC35+Q96SW2); assay: PROTAC activity at human CRBN/HiBit-tagged wild type human EML4-ALK variant 3b expressed in mouse BaF3 cells assessed as induction of EML4-ALK variant 3b fusion protein degradation incubated for 4 hrs by Nano-Glo HiBiT assay; type: cell-based
[20] = biological target: Ribosomal protein S6 kinase alpha-1 (Homo sapiens) (UniProt Q15418); assay: Induction of RSK1 degradation in human MOLT-4 cells incubated for 6 hrs by MS based proteomics analysis; type: cell-based
[21] = biological target: Protein-tyrosine kinase 2-beta (Homo sapiens) (UniProt Q14289); assay: Induction of PTK2B degradation in human MOLT-4 cells incubated for 6 hrs by MS based proteomics analysis; type: cell-based
[22] = biological target: T1, Aurora kinase A (Homo sapiens) (UniProt O14965); assay: Induction of AURKA degradation in human MOLT-4 cells incubated for 6 hrs by MS based proteomics analysis; type: cell-based
T1 sequence (whole entry): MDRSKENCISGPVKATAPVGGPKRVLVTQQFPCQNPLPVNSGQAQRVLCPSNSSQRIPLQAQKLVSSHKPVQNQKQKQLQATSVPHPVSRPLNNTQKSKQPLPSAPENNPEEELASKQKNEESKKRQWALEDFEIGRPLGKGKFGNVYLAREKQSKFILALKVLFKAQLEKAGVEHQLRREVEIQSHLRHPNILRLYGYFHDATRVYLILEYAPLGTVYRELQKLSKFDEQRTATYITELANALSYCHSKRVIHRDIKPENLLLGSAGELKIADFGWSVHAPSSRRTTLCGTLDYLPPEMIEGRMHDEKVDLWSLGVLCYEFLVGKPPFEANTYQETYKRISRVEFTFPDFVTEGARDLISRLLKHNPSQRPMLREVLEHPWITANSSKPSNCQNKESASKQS

[23] = biological target: T2, Serine/threonine-protein kinase ULK1 (Homo sapiens) (UniProt O75385); assay: Induction of ULK1 degradation in human MOLT-4 cells incubated for 6 hrs by MS based proteomics analysis; type: cell-based
T2 sequence (whole entry): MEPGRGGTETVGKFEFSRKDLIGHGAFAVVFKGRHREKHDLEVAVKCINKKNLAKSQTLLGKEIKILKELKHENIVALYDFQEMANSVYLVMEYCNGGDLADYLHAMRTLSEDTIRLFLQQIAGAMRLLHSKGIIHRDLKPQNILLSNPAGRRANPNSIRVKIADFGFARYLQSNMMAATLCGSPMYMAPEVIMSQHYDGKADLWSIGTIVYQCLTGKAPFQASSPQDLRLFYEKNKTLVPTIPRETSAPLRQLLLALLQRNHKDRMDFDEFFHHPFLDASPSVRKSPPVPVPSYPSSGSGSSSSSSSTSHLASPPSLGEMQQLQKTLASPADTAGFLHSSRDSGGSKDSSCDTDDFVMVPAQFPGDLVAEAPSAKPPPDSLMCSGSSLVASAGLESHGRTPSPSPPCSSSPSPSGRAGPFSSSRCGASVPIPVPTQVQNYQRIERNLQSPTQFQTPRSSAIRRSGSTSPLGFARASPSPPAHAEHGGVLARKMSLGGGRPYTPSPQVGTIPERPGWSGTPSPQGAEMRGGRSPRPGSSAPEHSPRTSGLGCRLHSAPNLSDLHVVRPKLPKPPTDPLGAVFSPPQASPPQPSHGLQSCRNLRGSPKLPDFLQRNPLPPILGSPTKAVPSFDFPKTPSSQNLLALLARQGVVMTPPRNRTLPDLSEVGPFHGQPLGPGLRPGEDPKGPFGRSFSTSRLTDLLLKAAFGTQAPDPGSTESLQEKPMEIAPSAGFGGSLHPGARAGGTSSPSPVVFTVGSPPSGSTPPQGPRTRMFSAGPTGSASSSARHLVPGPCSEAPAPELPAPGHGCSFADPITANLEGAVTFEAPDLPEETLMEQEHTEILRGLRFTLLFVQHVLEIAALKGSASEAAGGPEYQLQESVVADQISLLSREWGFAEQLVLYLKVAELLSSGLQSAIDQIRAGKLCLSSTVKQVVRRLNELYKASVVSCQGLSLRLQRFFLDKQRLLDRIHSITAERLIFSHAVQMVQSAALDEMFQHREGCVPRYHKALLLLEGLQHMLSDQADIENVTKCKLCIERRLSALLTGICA

[24] = biological target: Protein cereblon/ALK tyrosine kinase receptor/Echinoderm microtubule-associated protein-like 4 (Homo sapiens, UniProt Q9UM73+Q9HC35+Q96SW2, G1202R); assay: PROTAC activity at human CRBN/EML4-ALK variant 3b G1202R mutant expressed in mouse BaF3 cells assessed as induction of EML4-ALK fusion protein degradation incubated for 4 hrs by Nano-Glo HiBiT assay; type: cell-based
[25] = biological target: Tyrosine-protein kinase Fer (Homo sapiens) (UniProt P16591); assay: Induction of FER degradation in human MOLT-4 cells incubated for 6 hrs by MS based proteomics analysis; type: cell-based
[26] = system: Protein cereblon/ALK tyrosine kinase receptor/Echinoderm microtubule-associated protein-like 4 (Homo sapiens), Q9UM73+Q9HC35+Q96SW2 [UNDEFINED MUTATION]; assay: PROTAC activity at human CRBN/HiBit-tagged EML4-ALK variant 3b G1202R mutant expressed in mouse BaF3 cells assessed as induction of EML4-ALK variant 3b fusion protein degradation at 2 uM incubated for 4 hrs by Nano-Glo HiBiT assay relative to control; type: cell-based
Procedure, shortened: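 Ba/F3 cells stably expressing humanized CRBN and HiBiT-tagged EML4-ALK v3 (WT or mutant) were treated for 4 h. Remaining fusion protein was quantified by HiBiT bioluminescence relative to control.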

[27] = system: Mus musculus; type: functional, organism-based; settings: BALB/c, BaF3, dose 10.0 mg/kg, route po, time 14.0 day; remark: listed apart in the source
[28] = system: Mus musculus; type: functional, organism-based; settings: BALB/c, BaF3, dose 10.0 mg/kg, route po, time 14.0 day; remark: listed apart in the source

Sequence of ALK tyrosine kinase receptor (Q9UM73 whole entry, the tested form may be a part): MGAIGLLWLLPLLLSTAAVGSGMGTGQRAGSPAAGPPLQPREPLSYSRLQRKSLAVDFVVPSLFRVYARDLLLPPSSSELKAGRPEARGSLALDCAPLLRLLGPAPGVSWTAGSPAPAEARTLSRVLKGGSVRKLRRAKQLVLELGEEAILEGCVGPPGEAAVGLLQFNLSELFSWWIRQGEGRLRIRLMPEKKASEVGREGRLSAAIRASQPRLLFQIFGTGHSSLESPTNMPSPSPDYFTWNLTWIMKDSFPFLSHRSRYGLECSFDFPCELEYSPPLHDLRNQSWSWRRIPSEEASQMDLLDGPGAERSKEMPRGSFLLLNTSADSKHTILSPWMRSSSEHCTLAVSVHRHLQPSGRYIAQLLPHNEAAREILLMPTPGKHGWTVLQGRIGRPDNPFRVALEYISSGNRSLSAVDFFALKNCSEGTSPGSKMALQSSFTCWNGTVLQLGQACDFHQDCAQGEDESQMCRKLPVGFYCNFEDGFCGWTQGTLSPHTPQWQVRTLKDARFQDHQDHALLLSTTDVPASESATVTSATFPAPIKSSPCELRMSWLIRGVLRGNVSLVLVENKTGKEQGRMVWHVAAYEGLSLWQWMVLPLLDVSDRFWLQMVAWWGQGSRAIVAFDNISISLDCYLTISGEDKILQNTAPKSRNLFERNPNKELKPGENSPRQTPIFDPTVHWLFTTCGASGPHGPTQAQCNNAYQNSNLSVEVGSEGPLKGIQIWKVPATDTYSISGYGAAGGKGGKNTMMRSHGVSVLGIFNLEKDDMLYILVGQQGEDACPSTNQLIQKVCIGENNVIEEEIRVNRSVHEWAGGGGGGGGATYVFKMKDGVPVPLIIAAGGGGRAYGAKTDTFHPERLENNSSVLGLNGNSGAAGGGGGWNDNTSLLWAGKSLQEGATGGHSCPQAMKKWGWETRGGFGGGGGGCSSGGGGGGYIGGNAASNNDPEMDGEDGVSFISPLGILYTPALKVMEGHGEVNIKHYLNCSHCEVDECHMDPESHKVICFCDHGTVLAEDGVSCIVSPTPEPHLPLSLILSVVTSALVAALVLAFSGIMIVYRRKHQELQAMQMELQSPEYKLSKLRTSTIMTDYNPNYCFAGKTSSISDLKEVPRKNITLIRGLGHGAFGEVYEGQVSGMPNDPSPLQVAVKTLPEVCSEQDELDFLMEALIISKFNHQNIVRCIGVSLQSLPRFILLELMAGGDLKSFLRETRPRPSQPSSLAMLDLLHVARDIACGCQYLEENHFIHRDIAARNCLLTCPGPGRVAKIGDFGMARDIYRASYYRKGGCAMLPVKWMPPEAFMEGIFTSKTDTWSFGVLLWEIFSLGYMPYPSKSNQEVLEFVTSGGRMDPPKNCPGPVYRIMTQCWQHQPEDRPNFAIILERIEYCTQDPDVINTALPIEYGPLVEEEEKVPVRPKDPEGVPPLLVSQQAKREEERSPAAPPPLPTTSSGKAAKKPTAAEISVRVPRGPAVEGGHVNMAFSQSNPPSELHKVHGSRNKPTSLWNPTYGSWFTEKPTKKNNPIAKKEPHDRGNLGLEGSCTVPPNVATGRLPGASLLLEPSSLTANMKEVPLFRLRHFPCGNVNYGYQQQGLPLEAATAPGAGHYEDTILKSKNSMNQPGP
Sequence of Protein cereblon/ALK tyrosine kinase receptor/Echinoderm microtubule-associated protein-like 4 (Homo sapiens, UniProt Q9UM73+Q9HC35+Q96SW2) (Q96SW2 whole entry, change not shown, the tested form may be a part): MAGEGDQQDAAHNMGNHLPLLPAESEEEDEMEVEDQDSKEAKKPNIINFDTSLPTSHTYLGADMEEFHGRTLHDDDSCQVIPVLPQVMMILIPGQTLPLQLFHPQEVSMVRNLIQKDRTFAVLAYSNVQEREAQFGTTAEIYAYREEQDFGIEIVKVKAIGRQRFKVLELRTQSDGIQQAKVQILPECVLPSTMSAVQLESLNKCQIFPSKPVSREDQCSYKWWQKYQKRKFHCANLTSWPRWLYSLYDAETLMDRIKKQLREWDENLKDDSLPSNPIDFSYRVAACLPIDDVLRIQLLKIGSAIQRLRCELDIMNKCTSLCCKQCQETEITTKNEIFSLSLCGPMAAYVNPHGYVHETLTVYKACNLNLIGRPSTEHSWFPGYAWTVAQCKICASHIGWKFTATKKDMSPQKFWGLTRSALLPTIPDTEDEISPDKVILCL
Sequence of Protein cereblon/ALK tyrosine kinase receptor/Echinoderm microtubule-associated protein-like 4 (Homo sapiens, UniProt Q9UM73+Q9HC35+Q96SW2) (Q9HC35 whole entry, change not shown, the tested form may be a part): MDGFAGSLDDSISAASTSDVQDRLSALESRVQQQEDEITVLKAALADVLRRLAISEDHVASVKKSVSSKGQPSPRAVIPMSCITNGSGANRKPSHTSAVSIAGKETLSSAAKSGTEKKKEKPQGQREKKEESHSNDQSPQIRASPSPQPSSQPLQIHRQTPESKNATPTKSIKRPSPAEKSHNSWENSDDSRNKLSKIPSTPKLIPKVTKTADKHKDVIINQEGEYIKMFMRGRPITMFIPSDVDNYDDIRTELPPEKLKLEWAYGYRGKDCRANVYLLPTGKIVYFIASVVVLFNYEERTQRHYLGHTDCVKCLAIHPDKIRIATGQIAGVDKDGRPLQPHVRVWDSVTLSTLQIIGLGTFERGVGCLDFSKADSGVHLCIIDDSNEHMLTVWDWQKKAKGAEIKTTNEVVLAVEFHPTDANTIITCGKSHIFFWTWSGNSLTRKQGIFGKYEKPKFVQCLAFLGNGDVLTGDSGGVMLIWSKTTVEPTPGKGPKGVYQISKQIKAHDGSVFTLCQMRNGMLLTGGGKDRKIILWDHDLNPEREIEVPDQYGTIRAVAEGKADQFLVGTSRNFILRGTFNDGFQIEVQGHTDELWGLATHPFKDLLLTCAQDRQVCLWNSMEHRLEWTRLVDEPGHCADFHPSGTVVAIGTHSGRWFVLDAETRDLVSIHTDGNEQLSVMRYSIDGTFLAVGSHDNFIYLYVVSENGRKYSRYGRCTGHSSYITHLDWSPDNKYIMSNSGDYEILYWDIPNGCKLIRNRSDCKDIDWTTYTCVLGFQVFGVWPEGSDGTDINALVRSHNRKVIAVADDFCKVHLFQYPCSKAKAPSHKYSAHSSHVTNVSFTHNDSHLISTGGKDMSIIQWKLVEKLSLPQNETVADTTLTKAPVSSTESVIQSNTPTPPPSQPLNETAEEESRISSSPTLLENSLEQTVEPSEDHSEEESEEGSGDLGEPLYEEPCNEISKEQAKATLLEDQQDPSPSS
Sequence of Protein cereblon/ALK tyrosine kinase receptor/Echinoderm microtubule-associated protein-like 4 (Homo sapiens, UniProt Q9UM73+Q9HC35+Q96SW2) (Q9UM73 19-1620 limits assumed, change not shown): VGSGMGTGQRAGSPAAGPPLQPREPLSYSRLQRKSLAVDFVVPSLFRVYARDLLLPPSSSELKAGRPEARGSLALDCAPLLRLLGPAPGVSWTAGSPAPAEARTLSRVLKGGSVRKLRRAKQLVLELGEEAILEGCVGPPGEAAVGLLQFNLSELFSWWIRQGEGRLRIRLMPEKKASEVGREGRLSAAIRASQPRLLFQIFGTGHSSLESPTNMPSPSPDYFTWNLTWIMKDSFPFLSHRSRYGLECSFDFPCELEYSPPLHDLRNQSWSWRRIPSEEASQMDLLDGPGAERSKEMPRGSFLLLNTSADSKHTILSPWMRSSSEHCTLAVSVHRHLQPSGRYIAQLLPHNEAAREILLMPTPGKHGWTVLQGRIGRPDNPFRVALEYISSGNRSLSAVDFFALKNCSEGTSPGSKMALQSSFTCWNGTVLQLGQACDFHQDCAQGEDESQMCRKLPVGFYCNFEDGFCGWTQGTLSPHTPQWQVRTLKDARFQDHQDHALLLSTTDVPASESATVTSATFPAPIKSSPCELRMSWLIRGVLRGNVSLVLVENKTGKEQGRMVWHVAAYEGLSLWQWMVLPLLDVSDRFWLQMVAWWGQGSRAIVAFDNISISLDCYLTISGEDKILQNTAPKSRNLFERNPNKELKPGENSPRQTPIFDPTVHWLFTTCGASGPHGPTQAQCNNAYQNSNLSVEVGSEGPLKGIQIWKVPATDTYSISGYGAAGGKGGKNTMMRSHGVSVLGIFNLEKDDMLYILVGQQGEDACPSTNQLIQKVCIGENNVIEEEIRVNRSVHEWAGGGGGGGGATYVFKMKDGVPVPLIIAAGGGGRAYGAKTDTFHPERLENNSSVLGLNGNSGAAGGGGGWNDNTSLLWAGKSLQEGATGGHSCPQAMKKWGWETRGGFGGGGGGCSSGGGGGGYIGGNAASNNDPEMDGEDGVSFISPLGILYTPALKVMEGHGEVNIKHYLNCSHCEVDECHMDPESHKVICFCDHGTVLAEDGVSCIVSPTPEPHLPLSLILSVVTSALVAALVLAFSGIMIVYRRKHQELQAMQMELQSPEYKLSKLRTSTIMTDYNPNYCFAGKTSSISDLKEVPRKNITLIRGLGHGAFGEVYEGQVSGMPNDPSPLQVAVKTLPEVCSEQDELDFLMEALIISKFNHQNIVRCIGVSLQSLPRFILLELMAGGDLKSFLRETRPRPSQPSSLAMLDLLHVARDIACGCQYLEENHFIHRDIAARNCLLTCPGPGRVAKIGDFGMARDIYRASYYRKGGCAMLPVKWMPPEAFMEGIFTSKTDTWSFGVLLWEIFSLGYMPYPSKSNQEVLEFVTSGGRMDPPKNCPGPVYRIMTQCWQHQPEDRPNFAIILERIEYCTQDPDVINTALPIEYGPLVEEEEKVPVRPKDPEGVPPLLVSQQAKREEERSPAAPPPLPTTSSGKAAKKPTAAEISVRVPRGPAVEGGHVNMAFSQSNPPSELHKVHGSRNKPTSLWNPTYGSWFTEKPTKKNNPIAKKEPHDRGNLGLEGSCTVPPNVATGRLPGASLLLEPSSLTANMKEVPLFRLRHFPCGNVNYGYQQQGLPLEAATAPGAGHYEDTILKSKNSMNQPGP

Structure (SMILES): COc1cc(C2CCN(CC3CN(c4ccc5c(c4)C(=O)N(C4CCC(=O)NC4=O)C5=O)C3)CC2)c(C)cc1Nc1ncc(Cl)c(Nc2ccccc2S(=O)(=O)C(C)C)n1 (stereo not drawn)
Activity [1]: Active
solubility thermodynamic at 24 h [2]: 122 µM (≈ 104 µg/mL)
microsomal CLint at 1 µM [3]: 8 µL/min/mg
Activity [4]: Toxic
GI50 [5]: 19.9 nM
F [6]: 28%
inhibition in vivo at 10 mg/kg ([7]; BaF3, 336 h, time 14 day, read-out: TGI): 33%
Activity [8]: Toxic
GI50 ([9]; read-out: GI50): 10 nM
GI50 ([9]; read-out: pGI50 (converted)): 10 nM
Activity [10]: Active
Activity [11]: Non-Toxic
PPB [12]: > 99.9%
PPB [13]: > 99.9%
GI50 [14]: 3.16 nM
GI50 [15]: 3.16 nM
GI50 [16]: 19.9 nM
Activity [17]: Non-Toxic

GI50 [5]: 2000 nM
GI50 ([9]; read-out: pGI50 (converted)): 2000 nM
GI50 [14]: 2000 nM
GI50 [15]: 1000 nM
GI50 [16]: 2000 nM
Structure (SMILES): C[C@@H](Oc1cc(-c2cnn(C3CCNCC3)c2)cnc1N)c1c(Cl)ccc(F)c1Cl [CRIZOTINIB]

GI50 [5]: 39.8 nM
GI50 ([9]; read-out: pGI50 (converted)): 200 nM
GI50 [14]: 39.8 nM
GI50 [15]: 12.6 nM
GI50 [16]: 251 nM
Structure (SMILES): COc1cc(N2CCC(N3CCN(C)CC3)CC2)ccc1Nc1ncc(Cl)c(Nc2ccccc2P(C)(C)=O)n1 [BRIGATINIB]

GI50 [5]: 316 nM
GI50 ([9]; read-out: pGI50 (converted)): 501 nM
GI50 [14]: 158 nM
GI50 [15]: 200 nM
GI50 [16]: 2000 nM
Structure (SMILES): Cc1cc(Nc2ncc(Cl)c(Nc3ccccc3S(=O)(=O)C(C)C)n2)c(OC(C)C)cc1C1CCNCC1 [CERITINIB]
Activity [4]: Non-Toxic
Activity [8]: Non-Toxic

Structure (SMILES): COc1cc(C2CCN(CCCC#Cc3cccc4c3CN(C3CCC(=O)NC3=O)C4=O)CC2)c(C)cc1Nc1ncc(Cl)c(Nc2ccccc2S(=O)(=O)C(C)C)n1 (stereo not drawn)
IC50 [18]: 542 nM
DC50 [19]: 6.6 nM
microsomal CLint at 1 µM [3]: 10.5 µL/min/mg
Activity [20]: Active
F [6]: 9%
Activity [21]: Active
Activity [11]: Non-Toxic
Activity [22]: Active
Activity [23]: Active
DC50 [24]: 43 nM
Activity [25]: Active
Activity [17]: Non-Toxic

Structure (SMILES): Cc1cc(Nc2ncc(Cl)c(Nc3ccccc3S(=O)(=O)C(C)C)n2)c(OC(C)C)cc1C1CCN(CCOCCOCCNC(=O)CNc2cccc3c2C(=O)N(C2CCC(=O)NC2=O)C3=O)CC1 (stereo not drawn)
IC50 [18]: 971 nM
DC50 [19]: 289 nM
Activity [26]: < 50%

Structure (SMILES): C[C@H]1Oc2cc(cnc2N)-c2c(nn(C)c2C#N)CN(C)C(=O)c2ccc(F)cc21 [LORLATINIB]
Activity [27]: Active
GI50 [5]: 39.8 nM
Activity ([7]; dose 10.0 mg/kg, time 14.0 day): inactive
GI50 ([9]; read-out: pGI50 (converted)): 501 nM
Activity [28]: Active
GI50 [14]: 50.1 nM
GI50 [15]: 3.16 nM
GI50 [16]: 100 nM
